We go through one compound from ChEMBL document CHEMBL4017532, “Multifunctional Hybrid Compounds Derived from 2-(2,5-Dioxopyrrolidin-1-yl)-3-methoxypropanamides with Anticonvulsant and Antinociceptive Properties” (J Med Chem, 2017).

Calls of active or inactive are those of the source.

For data set [1], the system named is Mus musculus. Nature of the data set: Anticonvulsant activity in Albino Swiss CD-1 mouse assessed as inhibition of pentylenetetrazole-induced seizures by measuring time to peak effect at 100 mg/kg, ip administered up to 2 hrs prior to PTZ induction measured for 30 mins. It counts as functional.
In data set [2] the test system is Mus musculus. Put plainly: Antinociceptive activity in Albino Swiss CD-1 mouse assessed as inhibition of formalin-induced neurogenic pain response at 200 mg/kg, ip administered 30 mins before formalin injection measured up to 5 mins relative to control. The conditions noted are these: Swiss CD-1, ip. Type of data set: functional. An outline of the steps: (§1)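 Male CD-1 mice were given test agents ip 30 min before subcutaneous intraplantar formalin. Doses were 12.5, 25 or 50 mg/kg, or 100, 150 or 200 mg/kg for the reference. Vehicle was 1% Tween 80 at 10 mL/kg. Paw licking time was recorded in phase I (0–5 min) and phase II (15–30 min). Data are mean ± SEM of 8–10 mice, by Dunnett's test. ED50 was obtained by log-probit analysis with 95% confidence limits.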

Data set [3] can be described thus: Neurotoxicity in ip dosed Albino Swiss CD-1 mouse assessed as induction of motor impairment measured up to 60 secs by chimney test. Type of data set: toxicity, organism-based. The conditions noted are these: in vivo. An outline of the steps:
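Acute neurological toxicity after ip dosing (1% Tween 80 suspension) was assessed in the mouse chimney test. TD50 with 95% confidence limits was derived by probit analysis. Protective index is TD50 from the chimney test divided by ED50 from the MES, scPTZ or 6 Hz test.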

The subject of data set [4] is Mus musculus. Put plainly: Antiallodynic activity in oxaliplatin-induced Albino Swiss CD-1 mouse model of peripheral neuropathy assessed as elevation in pain sensitivity threshold at 150 mg/kg, ip administered 30 mins prior to oxaliplatin challenge relative to control. It counts as functional. In short, it runs like this: (§2)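 Male CD-1 mice, 18–25 g, that had developed oxaliplatin-induced tactile allodynia were dosed ip 30 min before testing. Doses were 25, 50 or 100 mg/kg, or 50, 100 or 150 mg/kg for the reference. Vehicle was 1% aqueous Tween 80. Paw-withdrawal force was measured by von Frey filaments. Data are mean ± SEM, analysed by repeated-measures ANOVA with Dunnett's test against oxaliplatin plus vehicle mice.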

Data set [5] concerns Mus musculus. Put plainly: Antinociceptive activity in Albino Swiss CD-1 mouse assessed as inhibition of formalin-induced neurogenic pain response at 100 mg/kg, ip administered 30 mins before formalin injection measured up to 5 mins relative to control. Type of data set: functional. To be noted: Swiss CD-1, ip. In short, it runs like this: as §1
The subject of data set [6] is Mus musculus. Put plainly: Antiallodynic activity in oxaliplatin-induced Albino Swiss CD-1 mouse model of peripheral neuropathy assessed as elevation in pain sensitivity threshold at 50 mg/kg, ip administered 30 mins prior to oxaliplatin challenge relative to control. Type of data set: functional. In short, it runs like this: as §2
The test system of data set [7] is Mus musculus. Nature of the data set: Antinociceptive activity in Albino Swiss CD-1 mouse assessed as inhibition of formalin-induced neurogenic pain response at 150 mg/kg, ip administered 30 mins before formalin injection measured up to 5 mins relative to control. Type of data set: functional. To be noted: Swiss CD-1, ip. An outline of the steps: as §1
The subject of data set [8] is Mus musculus. Nature of the data set: Anticonvulsant activity in Albino Swiss CD-1 mouse assessed as protection against maximal electroshock-induced seizures by measuring time to peak effect at 100 mg/kg, ip pretreated up to 2 hrs followed by 50 Hz current induction for […]. It counts as functional.
Data set [9] has as its system Mus musculus. Nature of the data set: Antinociceptive activity in Albino Swiss CD-1 mouse assessed as inhibition of capsaicin-induced nociception by measuring time spent licking injected paw at 200 mg/kg, ip administered 30 mins mins prior to capsaicin challenge measured for 5 mins relative to control. It counts as functional. To be noted: Swiss CD-1, ip. An outline of the steps:
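Mice (male CD-1, 18–25 g) were pretreated ip 30 min before intraplantar capsaicin. Doses were 25, 50 or 100 mg/kg, or 100, 150 or 200 mg/kg for the reference. Vehicle was 1% Tween 80 at 10 mL/kg. Duration of nociceptive response was scored over 5 min after injection. Data are mean ± SEM of 8–10 mice, by one-way ANOVA with Dunnett's test against vehicle.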

Data set [10] deals with Mus musculus. Nature of the data set: Antiallodynic activity in oxaliplatin-induced Albino Swiss CD-1 mouse model of peripheral neuropathy assessed as elevation in pain sensitivity threshold at 100 mg/kg, ip administered 30 mins prior to oxaliplatin challenge relative to control. Type of data set: functional. An outline of the steps: as §2
For data set [11], the system named is Mus musculus. Put plainly: Analgesic activity in Albino Swiss CD-1 mouse assessed as increase in pain response latency administered at 150 mg/kg, ip treated up to 90 mins prior to tet by hot plate assay. Type of data set: functional, organism-based. An outline of the steps: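 Male CD-1 mice, 18–25 g, 6–12 per group, given test agents as 1% aqueous Tween 80 suspension ip. Doses were 50, 100 or 150 mg/kg, with morphine hydrochloride at 4 mg/kg as reference. Mice were placed on the hot plate 15, 30, 45, 60 and 90 min after dosing, and latency to pain reaction was recorded.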
For orientation: Thermal pain tests record how soon the animal reacts.

Take `CCCC(CCC)C(=O)O` [VALPROIC ACID]: the Time in [1] and in [8] was 0.5 h in each case. The inhibition in vivo at 200 mg/kg amounted to 29.2% in data set [2] and 42.2% in data set [9]. Besides, the TD50 at 1 min in data set [3] was 373 mg/kg. For the same compound, the results for the Activity in data set [4], in data set [6] and in [10] were 151.5%, 105% and 121%, respectively. Besides, in data set [5], the inhibition in vivo at 100 mg/kg was 15.7%. Also, the inhibition in vivo at 150 mg/kg in data set [7] came out at 25.8%. Further, the outcome in data set [11] was inactive.

In general, inhibition in vivo refers to the percentage by which the read-out fell short of the control. The TD50 is the dose at which the toxic effect under study appears in half of the subjects.
